Measured values pooled from the literature.
Each line is one published result; the experiments were not run side by side.

Structure (SMILES)	host	matrix	route	dose	time	notes	concentration
COc1cccc(-c2n[nH]c(SCc3ccccn3)n2)c1OC	male Sprague-Dawley rat	plasma	oral	10 mg/kg	1 h	single dose	10400 ng/mL
Cc1noc(C)c1Cn1cc(N2C(=O)N(Cc3cccc(O)c3)C(C)(C)C2=O)cn1	male Sprague-Dawley rat	plasma	oral	100 mg/kg	8 h	single dose	5.2 ng/mL
COc1ccc(C)c2sc(NC(=O)c3ccncc3)nc12	rat	brain	oral	10 mg/kg	1 h		~10 µM
CCc1cc(-c2noc(-c3cc(OC)nc(C4CCCC4)c3)n2)cc(C)c1OC[C@@H](O)CO	Wistar rat	plasma	oral	0.3 mg/kg	24 h	single dose	5 ng/mL
COc1nc(-c2cc(C)c(N[C@@H](C)c3cc(F)cc(F)c3)nn2)ccc1-n1cnc(C)c1	male Sprague-Dawley rat	CSF	oral	5 mg/kg	4 h	multiple doses, once daily	15.3 ng/mL
Cc1noc(C)c1Cn1cc(N2C(=O)CN(Cc3cccc(O)c3)C2=O)cn1	male Sprague-Dawley rat	plasma	oral	10 mg/kg	1 h		8.29 ng/mL
COc1ccc2c(=O)n(C)c(-c3ccccc3)nc2c1	male Sprague-Dawley rat	spleen	oral	30 mg/kg	4 h		6.13 ng/mL
CCOC(=O)[C@@]12C[C@@H]1[C@@H](n1ccc3c(NC)nc(C#Cc4ccc(Cl)s4)nc31)[C@H](O)[C@@H]2O	male Sprague-Dawley rat	plasma	oral	3 mg/kg	30 min		48.4 ng/mL
NC(=O)C(c1ccccc1)(c1ccc(F)cc1)c1ccc(F)cc1	female Lewis rat	brain	intraperitoneal	50 mg/kg	1 h	single dose	43 µM
Cc1ccc(-c2cc(C(F)(F)F)nn2-c2ccc(S(N)(=O)=O)cc2)cc1	male Sprague-Dawley rat	blood	oral	20 mg/kg	4 h		6.36 µM
